Source: PubChem (Broad Institute)
In the library only some 1.7% were active in any assay of this set; here they are far more common.
CAL PDZ FP-1: inhibitors of human CAL PDZ peptide binding | AID 602252 | actives 0.92% (n = 300,000) | purified CAL PDZ, TMR-peptide fluorescence polarization, 1 h | Q9HD26 | inhibition, % at 24.9 µM;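 active means mean inhibition of at least 30% with at least half of replicates also reaching 30%; inconclusive means no clear call, values can overlap the other calls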
CAL PDZ FP-2: inhibitors of human CAL PDZ peptide binding | Q9HD26 | purified CAL PDZ, TMR-peptide fluorescence polarization, 1 h | inhibition, % at 20 µM | actives 0.02% (n = 330,000) | AID 504414;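 active means highest replicate inhibition of at least 40%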
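Read-out basis: mP drop reported as inhibition | Assay system: Tagged CAL PDZ protein CerCALP, purified | Benchmarks: Unlabelled peptide for full inhibition, DMSO wells as neutral | Schedule: 1 h incubation at room temperature before polarization reading | Buffer or medium: Sodium phosphate/NaCl buffer pH 7.4 with TCEP, IgG, Thesit | Doses: Single point, 20 µM | Measured by: Fluorescence polarization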
Rce1 inh: inhibitors of yeast Ras-converting enzyme; Q03530; yeast membranes, quenched prenylated peptide cleavage fluorescence; calls only; actives 0.27% (n = 290,000);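 active means fall in fluorescence gain of 50% or more versus controls, with final raw signal at or below 3038400; inconclusive means same 50% fall but final raw signal above 3038400; inactive means fall in fluorescence gain under 50%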
Target sequence (Q03530 whole entry, looked up): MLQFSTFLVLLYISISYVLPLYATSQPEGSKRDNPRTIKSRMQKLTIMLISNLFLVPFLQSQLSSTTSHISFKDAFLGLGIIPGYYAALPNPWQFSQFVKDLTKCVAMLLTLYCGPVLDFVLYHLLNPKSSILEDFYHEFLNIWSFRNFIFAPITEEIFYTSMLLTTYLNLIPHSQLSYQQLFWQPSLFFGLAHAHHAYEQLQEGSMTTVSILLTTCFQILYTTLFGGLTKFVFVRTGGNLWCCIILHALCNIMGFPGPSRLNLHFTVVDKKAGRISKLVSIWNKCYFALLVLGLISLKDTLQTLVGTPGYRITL
ARNT-TACC3 inh: disrupts binding between human ARNT and TACC3. inhibition, % at 9.99 µM. AlphaScreen His-ARNT PAS-B/GST-TACC3 binding, luminescence; TACC3 fragment carries E629A point mutation. AID 623870. Q9Y6A5. actives 0.66% (n = 390,000);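 active means mean inhibition of replicates at least 50% and at least half of replicates each reaching 50%; inconclusive means half or more replicates reach 50% but mean below 50%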
AI-2 QS modul: modulators of Vibrio harveyi AI-2 quorum sensing system. actives 0.4% (n = 300,000). Vibrio harveyi JMH597 AI-2 luminescence/OD600 ratio, 9 h; hits give low values; strain lacks LuxN and CqsS sensors; 0 = neutral-control median. activity change, % at 7.5 µM; in the data active means activity change below about -75%, passing the limit was not always enough; inconclusive means no clear call, values can overlap the other calls;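 further: luminescence divided by OD600 gain over 9 h not by final OD600 alone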
Of the large screens only hits and unclear results are named; the others gave an inactive call.

O=C(NC1CCCCCC1)c1cccc(N2CCCC2=O)c1	none (no result: Rce1 inh)
CCc1ccc2nc(N(CCN(C)C)C(=O)c3ccc4ccccc4c3)sc2c1	CAL PDZ FP-1 69
CCOc1ccc(C2N(c3cc(C)on3)C(=O)C3CCCN32)cc1OC (centres undefined)	none
CCOc1c(C)cc(S(=O)(=O)NCc2ccccn2)c(C)c1C	CAL PDZ FP-1 67 (no result: CAL PDZ FP-2)
CN1CCN(CCCN(Cc2cccs2)C(=S)Nc2ccc(Cl)cc2)CC1	none (no result: Rce1 inh, AI-2 QS modul)
CC(=O)[C@H]1[C@@H]2C(=O)N(c3cccc(Cl)c3)C(=O)[C@@H]2[C@H]2c3ccccc3C=CN21	ARNT-TACC3 inh 24
Cc1cccc(-n2nc(C)c3c2NC2=C(C(=O)CCC2)C3c2ccccn2)c1 (centres undefined)	CAL PDZ FP-1 79.2 (no result: CAL PDZ FP-2)
C#CCNC(=O)C1=C[C@@H](C2CCCCC2)C[C@@H](OCc2ccc(CO)cc2)O1	Rce1 inh active
NC/C(=N\O)c1ccc(Cl)cc1Cl	none
COc1cccc(CNC(=O)C(C)n2ccc3cc(S(=O)(=O)N4CCCC4)ccc32)c1 (centres undefined)	CAL PDZ FP-1 42
NS(=O)(=O)c1ccc(-c2ccc(/C=N/Nc3ccc(C(=O)O)cc3)o2)cc1	none
CCOC(=O)N1CCN(C(=O)CSc2ccc3nnc(-c4ccncc4)n3n2)CC1	none
CCC1CCCCN1CCCNC(=O)Cn1c(=O)c2cccn2c2ccccc21 (centres undefined)	none
O=C(c1cc(COc2c(F)cccc2F)on1)N(Cc1ccccc1)CC1CC1	CAL PDZ FP-1 64
O=C(Nc1cccc(F)c1)c1ccc(Br)o1	none
O=C(Oc1cccc(Nc2ncnc3ccccc23)c1)c1ccccc1Cl	none
O=C(O)c1ccc(Nc2ccc(F)c(F)c2)c([N+](=O)[O-])c1	none
COCCNC(=O)c1cc2cc(Br)cc(OC)c2oc1=O	none
Cc1cc(NC(=O)CCSc2ccccc2)ccc1Br	AI-2 QS modul -87
CCn1c(=O)cc(SCC(=O)NCCCN2CCC(C)CC2)c2ccccc21	CAL PDZ FP-1 30.6
CC(=O)Nc1ccc(CN2CCC(n3nccc3NC(=O)CCc3ccccc3)CC2)cc1	none
Cn1c(C(=O)N2CCN(c3ncccn3)CC2)cc2c(=O)n(C)c3ccccc3c21	none (no result: CAL PDZ FP-1)
COc1ccccc1CNC(=O)c1ccccc1N	Rce1 inh active (no result: CAL PDZ FP-1)
O=C(NCCCN1CCOCC1)c1ccc(CS(=O)(=O)c2c(Cl)cccc2Cl)o1	none (no result: CAL PDZ FP-1)
O=C(ON=C1CCSCC1)c1ccccc1	none (no result: Rce1 inh, ARNT-TACC3 inh)
O=C(NNC(=S)Nc1ccc(Cl)c(Cl)c1)c1ccccn1	ARNT-TACC3 inh 75, AI-2 QS modul inconclusive
CC(=O)/C=C/n1c(=S)oc2ccccc21	AI-2 QS modul -96 (no result: CAL PDZ FP-1, CAL PDZ FP-2, ARNT-TACC3 inh)
C[C@@H]1CCCCO[C@H](CN(C)S(=O)(=O)c2cccs2)[C@@H](C)CN([C@@H](C)CO)C(=O)c2cc(NC(=O)Nc3ccc(C(F)(F)F)cc3)ccc2O1	none (no result: CAL PDZ FP-1, CAL PDZ FP-2, Rce1 inh, AI-2 QS modul)
CC(C)COc1ccc(C(=O)N/N=C/c2ccoc2)cc1	none (no result: ARNT-TACC3 inh)
CCOc1ccc(C(C(=O)NCC2CCCO2)N(Cc2cccc(OC)c2)C(=O)c2snc(C(N)=O)c2N)cc1 (centres undefined)	none
Fc1ccc(-n2c(-c3ccc4ccccc4n3)n[nH]c2=S)cc1Cl	CAL PDZ FP-1 71.1 (no result: CAL PDZ FP-2)
CCN(C(=O)COC(=O)c1cc(-c2ccccc2)nn1-c1ccccc1)C1CCS(=O)(=O)C1 (centres undefined)	none
Cc1ccc(C(=O)N2CCN(c3ccccn3)CC2)cc1C	none (no result: Rce1 inh, AI-2 QS modul)
Cc1c(C(=O)N2CCN(c3ccc(F)cc3)CC2)sc2nc3n(c(=O)c12)CCC3	CAL PDZ FP-1 86
COc1cc(CNCc2ccccn2)ccc1OCC(=O)NC1CCCCC1	ARNT-TACC3 inh 47
O=C(c1cccnc1)N1C[C@@H]2[C@H](c3ccccc31)[C@@H](CO)N2C(=O)CN1CCOCC1	none (no result: CAL PDZ FP-1, CAL PDZ FP-2, Rce1 inh, AI-2 QS modul)
COc1ccc(NC2CCCN(C(=O)CCCN3CCCCC3=O)C2)cc1 (centres undefined)	none
COc1ccc(C2CN=NC23CCc2ccccc2C3=O)cc1 (centres undefined)	none
CCCCC#Cc1ccc(C(=O)NNC(=O)Nc2cc(Cl)cc(Cl)c2)o1	CAL PDZ FP-1 30
Cc1c(CCC(=O)O)c(=O)oc2c(C)c(OCc3cc4c(cc3Cl)OCO4)ccc12	CAL PDZ FP-1 95
O=C(CCNC(=O)c1ccc(Br)cc1)Nc1cccc(S(=O)(=O)N2CCCC2)c1	none
COc1ccc(CCNS(=O)(=O)c2ccc(-n3cnnn3)cc2)cc1OC	CAL PDZ FP-1 active
COCC#Cc1cnc2c(c1)C(=O)N([C@@H](C)CO)C[C@@H](C)[C@H](CN(C)C(=O)Cc1ccccc1)O2	none (no result: CAL PDZ FP-1, CAL PDZ FP-2, Rce1 inh, AI-2 QS modul)
C[C@@H]1CN([C@@H](C)CO)C(=O)c2cc(NC(=O)NC3CCCCC3)ccc2O[C@@H]1CN(C)Cc1ccc2c(c1)OCO2	none (no result: CAL PDZ FP-1, CAL PDZ FP-2, Rce1 inh, AI-2 QS modul)
Cc1ccccc1NC(=O)CSc1nnc(-c2ccccn2)o1	none (no result: ARNT-TACC3 inh)
CCOC(=O)C1CCN(c2nc(N)c3c(N)nc(SCC(=O)O)cc3c2C#N)CC1	ARNT-TACC3 inh 52
OC1CCN(C(c2ccc3ncccc3c2)c2nnnn2C2CCCCC2)CC1 (centres undefined)	Rce1 inh active
CCN(C(=O)c1cc2c(s1)-c1ccccc1S(=O)(=O)C2)c1cc(OC)ccc1OC	none (no result: CAL PDZ FP-1)
O=C(O)c1ccc(N/N=C/c2c(F)cccc2Cl)cc1	AI-2 QS modul -78.6
CCOCCCNC(=O)CCCC1=NS(=O)(=O)c2ccccc2N1	ARNT-TACC3 inh active (no result: CAL PDZ FP-1)
CCOC(=O)c1c(NC(=O)CSc2nc3c(c(=O)n(C)c(=O)n3C)n2CC)sc(C)c1C	none (no result: CAL PDZ FP-2)
O=S(=O)(c1ccccc1)c1nc(-c2ccco2)oc1N1CCCCC1	CAL PDZ FP-1 42.4, Rce1 inh active
O=C(NC[C@@H]1[C@@H](c2ccccc2)[C@@H](CO)N1CC1CCCC1)c1cccnc1	none (no result: CAL PDZ FP-1, CAL PDZ FP-2, Rce1 inh, AI-2 QS modul)
CCOc1ccc(N(Cc2ccc(OC)c(OC)c2)C(=O)c2ccco2)cc1	none (no result: CAL PDZ FP-1)
CCn1c2ccccc2c2cc(/C=N/NC(=O)c3ccc(O)cc3)ccc21	Rce1 inh active
COc1ccc(C#Cc2ccc3c(c2)O[C@H](CN(C)C)[C@H](C)CN([C@@H](C)CO)S3(=O)=O)cc1	none (no result: CAL PDZ FP-1, CAL PDZ FP-2, Rce1 inh, AI-2 QS modul)
CC(=O)NC(c1cc(Cl)c2cccnc2c1O)C1CC1 (centres undefined)	ARNT-TACC3 inh 68.7 (no result: Rce1 inh, AI-2 QS modul)
CC(=O)[C@@H]1[C@@H]2C(=O)N(c3ccc(F)c(Cl)c3)C(=O)[C@@H]2C2c3ccccc3C=CN21 (some centres undefined)	none (no result: CAL PDZ FP-1, CAL PDZ FP-2, ARNT-TACC3 inh)
OC[C@H]1[C@H](c2ccc(C#CC3CC3)cc2)[C@H]2CN(CCC(F)(F)F)CCCCN21	none (no result: CAL PDZ FP-1, CAL PDZ FP-2, Rce1 inh, AI-2 QS modul)
Cc1ccc(NC(=O)CNCc2cccs2)cc1Br	AI-2 QS modul -76.2 (no result: CAL PDZ FP-2)
CCn1cc(C(=O)NCCCN(C)C)c(=O)c2cc(F)c(N3CCN(C)CC3)cc21	none (no result: ARNT-TACC3 inh)
Cc1cccc(NC(=O)Nc2ccc(Cl)cc2)n1	CAL PDZ FP-1 40
COc1ccc(C(=O)N2CCC(C(=O)Nc3ccccc3OC)CC2)cc1	none
O=c1c2c(-c3ccc([N+](=O)[O-])cc3)ccnc2[nH]n1-c1ccccc1	none (no result: CAL PDZ FP-2)
COc1ccc(C(CCN2CCCC(C)C2)c2c(OC)cc(OC)c3c(-c4ccccc4)cc(=O)oc23)cc1 (centres undefined)	none
O=C(O)CCN(Cc1ccccc1)S(=O)(=O)c1ccccc1Cl	CAL PDZ FP-1 52.3
Cc1ccccc1NS(=O)(=O)c1ccc(C(=O)NCC(c2ccccc2)N(C)C)cc1 (centres undefined)	Rce1 inh active
CCN(c1ccccc1)S(=O)(=O)c1ccc(Oc2ccccc2C(C)=O)nc1	none (no result: Rce1 inh, AI-2 QS modul)
COC1=CC(=O)c2c(ccc3ncnc(N)c23)C1=O	ARNT-TACC3 inh 30.8 (no result: Rce1 inh, AI-2 QS modul)
